Rows were chosen to be rich in hits. Some 3.4% of all compounds tested hit in one or more screens of this group.
AF4-AF9 inh: blocks AF4 peptide binding to human AF9; P42568; AlphaScreen, biotin-AF4 peptide binding to FLAG-AF9; inhibition, % at 10 µM; hit rate 0.47% among 350,000; AID 651704;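 active = every replicate reaching a set inhibition limit, whatever the replicate mean, cut at about 25% in these data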;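 note: 0% = plate neutral control median and 100% = total signal loss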
ERAP1 inh: blocks human ERAP1 aminopeptidase activity; Q9NZ08; inhibition, % at 10.7 µM; AID 652197; recombinant ERAP1, Leu-AMC fluorescence, 60 min; hit rate 0.15% among 340,000;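 active = mean replicate inhibition of at least 30%, or all replicates individually reaching that 30% level; inactive = mean below 30% and not every replicate reaching it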;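 note: 0% = neutral control wells and 100% = L-leucinethiol positive control wells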
S100A4 MyoIIA: blocks human S100A4 binding to myosin IIA peptide; S100A4/TAMRA-MyoIIA peptide fluorescence polarization; hit rate 0.14% among 360,000; inhibition, % at 10.7 µM; P26447;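 active = mean inhibition of at least 70% across replicates, with every replicate also reaching that level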
Target sequence (P26447 whole entry, looked up): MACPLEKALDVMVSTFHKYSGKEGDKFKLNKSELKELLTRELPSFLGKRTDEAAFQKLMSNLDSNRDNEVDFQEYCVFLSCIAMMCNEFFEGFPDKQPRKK
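Test system: S100A4 monomer protein; Medium: HEPES pH 7.2 with CaCl2, KCl, NaCl, DTT, Triton; Probe or stimulus: TAMRA-labelled myosin IIA heavy-chain peptide probe, 5 nM; Doses: one dose per compound; Times: polarization read 5 min after assay mix addition, stable 5–60 min; Benchmarks: neutral control DMSO, positive control TFP.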
Ecoli rRNA inh: selective bacterial rRNA inhibition in E. coli. E. coli WT GFP vs humanized-ribosome RFP mutants, fluorescence, 24 h; hits give low values; DMSO median 0, no signal -100. GFP signal change (wild-type ribosome), % (no concentration beside the values). hit rate 1.6% among 350,000. AID 720706;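 active = significant combined selectivity score with lowered wild-type GFP, culture density cut under 30%, mutant RFP and density less affected; inactive = any of these conditions unmet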
E-selectin induc: E-selectin induction on HUVECs. P16581. HUVEC E-selectin immunofluorescence imaging; normalized: neutral wells 0, TNF-alpha wells 100. activation, % at 7.58 µM. hit rate 0.37% among 260,000. AID 686992;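 active = mean E-selectin-positive cell signal at least 10% of the positive control, reached in at least 60% of replicates, without over 20% cell loss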
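System: HUVEC, human umbilical vein endothelial cells; quantity: 3,000 cells/well; buffer or medium: EGM-2 medium, gelatin-coated wells; dosing: single-point compound dose; detection: immunofluorescence imaging; evaluation: % PE-positive cells; benchmarks: TNF-alpha, DMSO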
SIRT5 inh: blocks human SIRT5 desuccinylation of peptide; Purified SirT5, succinyl-peptide AMC, trypsin-coupled fluorescence; hit rate 1.1% among 330,000; inhibition, % at 15 µM; Q9NXA8; in the data active = inhibition above about 15%
Target sequence (Q9NXA8 whole entry, looked up): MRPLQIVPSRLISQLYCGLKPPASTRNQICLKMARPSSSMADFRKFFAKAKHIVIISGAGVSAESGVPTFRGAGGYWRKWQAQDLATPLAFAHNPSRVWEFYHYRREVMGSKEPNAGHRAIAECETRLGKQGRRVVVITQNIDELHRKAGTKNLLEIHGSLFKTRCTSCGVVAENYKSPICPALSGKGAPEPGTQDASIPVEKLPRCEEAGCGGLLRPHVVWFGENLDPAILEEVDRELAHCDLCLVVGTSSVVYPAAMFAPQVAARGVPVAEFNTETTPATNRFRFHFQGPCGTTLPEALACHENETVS
* marks the source's active call; other numbers are inactive results.

Screening COc1ccc(Cn2c(-c3ccc(OC)cc3)nc3ccccc32)cc1 returned AF4-AF9 inh 4, ERAP1 inh -4, S100A4 MyoIIA -3, Ecoli rRNA inh 7 and SIRT5 inh 2.
For Cc1cc(/C=C/C(=O)O)c(C)n1-c1ccc(Cl)cc1 the results were AF4-AF9 inh 1, ERAP1 inh 6, S100A4 MyoIIA -9, E-selectin induc 0 and SIRT5 inh 1.
Screening CC(C)(C)NC(=O)C(c1ccccn1)N(C(=O)c1csnn1)C1CCCC1 (centres undefined) returned AF4-AF9 inh -7, ERAP1 inh -1, S100A4 MyoIIA -3, Ecoli rRNA inh 2, E-selectin induc 1 and SIRT5 inh 27*.
For COCC#Cc1ccc2c(c1)O[C@H](CN(C)C(=O)C1CCC1)[C@@H](C)CN([C@H](C)CO)S2(=O)=O the results were AF4-AF9 inh 1, ERAP1 inh 4, S100A4 MyoIIA -1, Ecoli rRNA inh -5, E-selectin induc 1 and SIRT5 inh 1.
COc1ccc(CN(C)C[C@H]2OCCCC[C@@H](C)Oc3ccc(NC(=O)Nc4c(C)noc4C)cc3C(=O)N([C@@H](C)CO)C[C@H]2C)cc1 was read as AF4-AF9 inh 1, ERAP1 inh -2, S100A4 MyoIIA 1, Ecoli rRNA inh 4, E-selectin induc 0 and SIRT5 inh 8.
`C[C@@H]1CN([C@@H](C)CO)S(=O)(=O)c2ccc(-c3ccncc3)cc2O[C@@H]1CN(C)Cc1ccc(Oc2ccccc2)cc1` gave AF4-AF9 inh 2, ERAP1 inh 2, S100A4 MyoIIA 6, Ecoli rRNA inh -4, E-selectin induc 0 and SIRT5 inh 2.
Screening C[C@H]1CN([C@@H](C)CO)S(=O)(=O)c2ccc(C#CC3CC3)cc2O[C@H]1CN(C)C(=O)c1ccccn1 returned AF4-AF9 inh 2, ERAP1 inh 1, S100A4 MyoIIA -2, Ecoli rRNA inh -4, E-selectin induc 0 and SIRT5 inh 30*.
For Fc1ccc(-c2nnc3n2CCCCC3)cc1 the results were AF4-AF9 inh -2, ERAP1 inh -6, S100A4 MyoIIA -2, Ecoli rRNA inh 7 and SIRT5 inh 17*.
Screening COc1cc(C(=O)NCCN2CCN(C(=O)c3cc(OC)c(OC)c(OC)c3)CC2)cc(OC)c1OC returned AF4-AF9 inh -1, ERAP1 inh -3, S100A4 MyoIIA -5, Ecoli rRNA inh 8, E-selectin induc 0 and SIRT5 inh 29*.
O=C(NCC[C@H]1CC[C@@H](NC(=O)C2CCC2)[C@@H](CO)O1)Nc1ccc(Cl)cc1 was read as AF4-AF9 inh 2, ERAP1 inh 3, S100A4 MyoIIA -1, Ecoli rRNA inh -30, E-selectin induc 0 and SIRT5 inh -3.
Screening O=C(O)c1ccc(N/N=C/C=C/c2ccc([N+](=O)[O-])o2)cc1 returned AF4-AF9 inh 8, ERAP1 inh -34, S100A4 MyoIIA -39, Ecoli rRNA inh -32*, E-selectin induc 21 and SIRT5 inh 15*.
`O=C(Nc1ccccc1F)N[C@@H]1C=C[C@@H](CC(=O)N2CCCCC2)O[C@@H]1CO` gave AF4-AF9 inh -2, ERAP1 inh 3, S100A4 MyoIIA 4, Ecoli rRNA inh 2, E-selectin induc 0 and SIRT5 inh -2.
`CCCN(C)C[C@@H]1OCCCC[C@@H](C)Oc2ccc(NS(=O)(=O)c3ccc(F)cc3)cc2C(=O)N([C@@H](C)CO)C[C@@H]1C` gave AF4-AF9 inh -1, ERAP1 inh -3, S100A4 MyoIIA -33, Ecoli rRNA inh 5, E-selectin induc 2 and SIRT5 inh 0.
Cc1cccc(CC(=O)c2c[nH]c3ccccc23)c1 was read as AF4-AF9 inh -3, S100A4 MyoIIA -3, Ecoli rRNA inh -15 and E-selectin induc 75*.
`C[C@@H]1CN([C@@H](C)CO)C(=O)c2cc(C#Cc3ccccn3)cnc2O[C@H]1CN(C)C(=O)c1ccccn1` gave AF4-AF9 inh -7, ERAP1 inh 0, S100A4 MyoIIA 13, Ecoli rRNA inh 2, E-selectin induc 0 and SIRT5 inh 4.

Screening results: PubChem, Broad Institute
